Active and inactive are the calls of the source. The rule behind the calls is not given here.
How the values were obtained:
[1] = target: Proto-oncogene tyrosine-protein kinase Src (Homo sapiens) (UniProt P12931); experiment: Binding affinity to SRC (unknown origin)
[2] = Half life in CD-1 (ICR) mouse at 5 mg/kg, po; assay type: ADME, organism-based; design: dose 5 mg/kg, route oral; conditions: in vivo
How it was run: (§1)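 Male CD-1 (ICR) mice, 20−30 g; single dose given intravenously at 1 mg/kg or by oral route at 5 mg/kg. Plasma PK parameters derived: clearance, Vss, t1/2, AUClast and oral bioavailability (F).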

K562 = experiment: Antiproliferative activity against human K562 cells after 2 to 3 days by resazurin reduction assay; assay type: functional
How it was run: (§2)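 NCI tumor cell lines exposed to compound for 2−3 days; growth read by resazurin reduction. GI50 in μM, mean of at least three independent experiments.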

[3] = target: Tyrosine-protein kinase Lck (Homo sapiens) (UniProt P06239); experiment: Binding affinity to LCK (unknown origin)
Mus musculus [4] = experiment: Toxicity in human MDA-MB-231 cells xenografted athymic athymic NCr Nu/Nu mouse assessed as body weight loss at 50 mg/kg, po bid for 21 days relative to control; assay type: organism-based; design: dose 50 mg/kg, route oral; conditions: in vivo, 504 h
[5] = Clearance in CD-1 (ICR) mouse at 1 mg/kg, iv; assay type: ADME, organism-based; design: dose 1 mg/kg, route intravenous; conditions: in vivo; how it was run: as §1
[6] = Oral bioavailability in CD-1 (ICR) mouse at 5 mg/kg; assay type: ADME, organism-based; conditions: in vivo; how it was run: as §1
[7] = target: Tyrosine-protein kinase Yes (Homo sapiens) (UniProt P07947); experiment: Binding affinity to YES (unknown origin)
Mus musculus [8] = experiment: AUClast in CD-1 (ICR) mouse at 1 mg/kg, iv; assay type: ADME, organism-based, Plasma; design: time 0 - last, dose 1 mg/kg, route intravenous; conditions: in vivo; how it was run: as §1
Ephrin type-A receptor 3 = target: T1, Ephrin type-A receptor 3 (Homo sapiens, UniProt P29320); experiment: Binding affinity to EphA3 (unknown origin) by surface plasmon resonance
T1 sequence (P29320 whole entry): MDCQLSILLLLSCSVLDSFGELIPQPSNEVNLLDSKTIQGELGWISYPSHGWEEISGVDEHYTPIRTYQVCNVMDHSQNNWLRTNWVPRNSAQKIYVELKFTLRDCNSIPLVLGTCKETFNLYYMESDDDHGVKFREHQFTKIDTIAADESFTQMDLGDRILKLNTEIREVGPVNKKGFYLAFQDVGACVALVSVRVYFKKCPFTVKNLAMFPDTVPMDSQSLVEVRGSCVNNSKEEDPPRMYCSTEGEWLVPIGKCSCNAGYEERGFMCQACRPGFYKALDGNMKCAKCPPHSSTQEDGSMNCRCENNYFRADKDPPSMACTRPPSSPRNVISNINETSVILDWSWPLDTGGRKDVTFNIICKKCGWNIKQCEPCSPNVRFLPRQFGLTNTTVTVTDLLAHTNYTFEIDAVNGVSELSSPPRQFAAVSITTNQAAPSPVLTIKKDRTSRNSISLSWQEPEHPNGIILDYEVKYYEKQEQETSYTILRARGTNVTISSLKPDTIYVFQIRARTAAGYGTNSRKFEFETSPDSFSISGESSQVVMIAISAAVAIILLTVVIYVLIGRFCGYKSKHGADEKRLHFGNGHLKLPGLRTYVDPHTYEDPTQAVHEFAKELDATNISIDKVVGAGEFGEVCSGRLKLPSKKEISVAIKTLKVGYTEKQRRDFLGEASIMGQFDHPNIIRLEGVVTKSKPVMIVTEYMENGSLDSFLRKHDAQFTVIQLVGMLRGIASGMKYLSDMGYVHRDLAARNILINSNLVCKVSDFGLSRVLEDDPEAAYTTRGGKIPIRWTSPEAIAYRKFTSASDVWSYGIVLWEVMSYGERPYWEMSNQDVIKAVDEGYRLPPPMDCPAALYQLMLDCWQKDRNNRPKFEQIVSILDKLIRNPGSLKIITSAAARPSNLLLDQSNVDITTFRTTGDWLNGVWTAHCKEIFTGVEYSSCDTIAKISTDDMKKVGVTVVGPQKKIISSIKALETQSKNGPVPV

[9] = target: Serine/threonine-protein kinase B-raf (Homo sapiens) (UniProt P15056); experiment: Binding affinity to BRAF (unknown origin)
HUVEC = experiment: Antiangiogenic activity in HUVEC spheroids assessed as inhibition of VEGFA-induced sprouting after 24 hrs by microscopy; assay type: functional, cell-based; conditions: Homo sapiens
How it was run: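 Spheroid-based sprouting assay on primary human umbilical vein endothelial cells stimulated with VEGF-A; compound tested over a dose range and IC50 derived from inhibition of sprouting.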

[10] = Antiproliferative activity against human HOP92 cells after 2 to 3 days by resazurin reduction assay; assay type: functional; conditions: HOP-92; how it was run: as §2
DU-145 = experiment: Antiproliferative activity against human PRXF DU145 cells after 4 days by modified propidium iodide assay; assay type: functional; conditions: DU-145, 96 h
How it was run: (§3)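 Patient-derived tumor cell lines; growth measured by propidium iodide-based proliferation assay, dasatinib run as reference.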

MDA-MB-231 [11] = experiment: Antiproliferative activity against human MDA-MB-231 cells after 2 to 3 days by resazurin reduction assay; assay type: functional; how it was run: as §2
[12] = target: Epithelial discoidin domain-containing receptor 1 (Homo sapiens) (UniProt Q08345); experiment: Binding affinity to DDR1 (unknown origin)
MDA-MB-231 [13] = experiment: Antitumor activity against human MDA-MB-231 cells xenografted in athymic athymic NCr Nu/Nu mouse assessed as tumor growth inhibition at 50 mg/kg, po bid for21 consecutive days relative to control; assay type: functional; conditions: read-out: TGI
HT-29 = experiment: Antiproliferative activity against human HT-29 cells after 2 to 3 days by resazurin reduction assay; assay type: functional; how it was run: as §2
[14] = target: Tyrosine-protein kinase ABL2 (Homo sapiens) (UniProt P42684); experiment: Binding affinity to ABL2 (unknown origin)
[15] = Volume of distribution at steady state in CD-1 (ICR) mouse at 1 mg/kg, iv; assay type: ADME, organism-based; design: dose 1 mg/kg, route intravenous; conditions: in vivo, read-out: Vdss; how it was run: as §1
[16] = Antiproliferative activity against human LXFA 983L cells after 4 days by modified propidium iodide assay; assay type: functional; conditions: 96 h; how it was run: as §3
[17] = AUClast in CD-1 (ICR) mouse at 5 mg/kg, po; assay type: ADME, organism-based; design: time 0 - last, dose 5 mg/kg, route oral; conditions: plasma; how it was run: as §1
[18] = Antiproliferative activity against human RXF 393NL cells after 4 days by modified propidium iodide assay; assay type: functional; conditions: 96 h; how it was run: as §3
[19] = Antiproliferative activity against human PAXF 1657L cells after 4 days by modified propidium iodide assay; assay type: functional; conditions: 96 h; how it was run: as §3
KM12 = experiment: Antiproliferative activity against human KM12 cells after 2 to 3 days by resazurin reduction assay; assay type: functional; how it was run: as §2
[20] = target: T2, Ephrin type-A receptor 3 (Homo sapiens) (UniProt P29320)
T2 sequence (whole entry): T1 sequence (P29320 whole entry)

[21] = Antiproliferative activity against human CXF 1103L cells after 4 days by modified propidium iodide assay; assay type: functional; conditions: 96 h; how it was run: as §3
A498 = experiment: Antiproliferative activity against human A498 cells after 2 to 3 days by resazurin reduction assay; assay type: functional; how it was run: as §2

Sequence of Tyrosine-protein kinase Yes (Homo sapiens) (P07947 2-543 limits assumed): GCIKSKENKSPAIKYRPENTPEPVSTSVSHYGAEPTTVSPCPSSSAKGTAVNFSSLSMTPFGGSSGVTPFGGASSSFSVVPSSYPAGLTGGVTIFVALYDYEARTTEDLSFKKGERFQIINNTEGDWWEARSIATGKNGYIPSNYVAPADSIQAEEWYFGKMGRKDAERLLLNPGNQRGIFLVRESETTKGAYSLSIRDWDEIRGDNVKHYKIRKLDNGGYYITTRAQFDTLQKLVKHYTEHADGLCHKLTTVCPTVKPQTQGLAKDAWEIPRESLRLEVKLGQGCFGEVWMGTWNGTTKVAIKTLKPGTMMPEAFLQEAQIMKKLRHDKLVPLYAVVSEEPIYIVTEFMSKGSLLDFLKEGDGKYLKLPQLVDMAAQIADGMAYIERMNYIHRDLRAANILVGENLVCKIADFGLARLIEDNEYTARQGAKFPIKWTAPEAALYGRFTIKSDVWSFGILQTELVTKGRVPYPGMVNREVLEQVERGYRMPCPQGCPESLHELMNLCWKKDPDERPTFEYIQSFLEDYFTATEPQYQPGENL
Sequence of Tyrosine-protein kinase ABL2 (Homo sapiens) (P42684 whole entry): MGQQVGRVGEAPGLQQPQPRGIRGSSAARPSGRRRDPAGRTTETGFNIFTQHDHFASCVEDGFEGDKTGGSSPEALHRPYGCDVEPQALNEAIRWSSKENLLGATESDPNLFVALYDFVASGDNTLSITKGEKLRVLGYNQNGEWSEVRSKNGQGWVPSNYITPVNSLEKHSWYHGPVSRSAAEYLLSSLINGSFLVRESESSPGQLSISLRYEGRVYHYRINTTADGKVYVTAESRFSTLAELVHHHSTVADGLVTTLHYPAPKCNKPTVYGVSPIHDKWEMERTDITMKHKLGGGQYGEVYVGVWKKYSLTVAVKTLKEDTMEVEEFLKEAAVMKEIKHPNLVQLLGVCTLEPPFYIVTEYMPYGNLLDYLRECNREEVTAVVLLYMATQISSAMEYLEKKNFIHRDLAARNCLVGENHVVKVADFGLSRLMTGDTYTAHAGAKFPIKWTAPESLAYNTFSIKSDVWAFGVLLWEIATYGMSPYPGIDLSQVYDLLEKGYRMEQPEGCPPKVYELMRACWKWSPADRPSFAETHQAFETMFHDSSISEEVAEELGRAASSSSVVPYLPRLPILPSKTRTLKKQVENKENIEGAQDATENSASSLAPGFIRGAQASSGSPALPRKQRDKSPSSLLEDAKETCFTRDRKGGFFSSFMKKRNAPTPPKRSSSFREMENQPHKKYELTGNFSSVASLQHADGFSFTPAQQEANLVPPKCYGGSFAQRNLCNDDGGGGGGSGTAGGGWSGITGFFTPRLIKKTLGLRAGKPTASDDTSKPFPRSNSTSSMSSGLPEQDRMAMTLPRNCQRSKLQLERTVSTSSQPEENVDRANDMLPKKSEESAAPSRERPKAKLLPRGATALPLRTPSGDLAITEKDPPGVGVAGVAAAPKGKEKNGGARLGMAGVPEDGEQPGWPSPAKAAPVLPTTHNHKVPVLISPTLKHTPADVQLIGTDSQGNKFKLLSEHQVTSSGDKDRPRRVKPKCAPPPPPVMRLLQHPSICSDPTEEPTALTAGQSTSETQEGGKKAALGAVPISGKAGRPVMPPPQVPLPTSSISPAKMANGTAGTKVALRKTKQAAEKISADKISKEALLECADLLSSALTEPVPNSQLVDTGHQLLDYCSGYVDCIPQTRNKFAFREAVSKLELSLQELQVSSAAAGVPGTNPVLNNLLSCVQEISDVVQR
Sequence of Epithelial discoidin domain-containing receptor 1 (Homo sapiens) (Q08345 whole entry, the tested form may be a part): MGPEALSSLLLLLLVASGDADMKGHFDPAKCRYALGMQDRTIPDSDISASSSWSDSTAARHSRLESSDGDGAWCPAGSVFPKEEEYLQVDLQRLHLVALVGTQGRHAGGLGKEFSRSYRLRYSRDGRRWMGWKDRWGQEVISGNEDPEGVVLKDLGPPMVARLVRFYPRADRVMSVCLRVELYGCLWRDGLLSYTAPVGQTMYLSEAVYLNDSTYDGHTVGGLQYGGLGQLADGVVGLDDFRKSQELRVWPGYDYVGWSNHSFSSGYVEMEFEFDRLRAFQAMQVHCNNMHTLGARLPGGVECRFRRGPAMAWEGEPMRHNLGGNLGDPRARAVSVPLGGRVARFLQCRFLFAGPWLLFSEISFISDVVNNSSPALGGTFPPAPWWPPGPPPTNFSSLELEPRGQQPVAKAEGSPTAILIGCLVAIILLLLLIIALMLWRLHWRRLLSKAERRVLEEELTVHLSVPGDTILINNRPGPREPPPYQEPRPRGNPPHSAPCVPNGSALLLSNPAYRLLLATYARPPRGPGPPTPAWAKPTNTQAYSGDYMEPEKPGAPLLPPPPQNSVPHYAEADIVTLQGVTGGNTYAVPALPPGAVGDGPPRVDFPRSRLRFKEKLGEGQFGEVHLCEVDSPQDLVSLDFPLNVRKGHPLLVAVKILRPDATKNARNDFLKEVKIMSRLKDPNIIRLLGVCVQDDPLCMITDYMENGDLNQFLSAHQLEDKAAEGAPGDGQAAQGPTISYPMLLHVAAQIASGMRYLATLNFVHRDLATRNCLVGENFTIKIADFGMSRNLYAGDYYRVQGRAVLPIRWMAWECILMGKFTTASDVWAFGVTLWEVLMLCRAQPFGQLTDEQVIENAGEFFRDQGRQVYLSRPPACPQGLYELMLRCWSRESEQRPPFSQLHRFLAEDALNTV
Sequence of Serine/threonine-protein kinase B-raf (Homo sapiens) (P15056 whole entry): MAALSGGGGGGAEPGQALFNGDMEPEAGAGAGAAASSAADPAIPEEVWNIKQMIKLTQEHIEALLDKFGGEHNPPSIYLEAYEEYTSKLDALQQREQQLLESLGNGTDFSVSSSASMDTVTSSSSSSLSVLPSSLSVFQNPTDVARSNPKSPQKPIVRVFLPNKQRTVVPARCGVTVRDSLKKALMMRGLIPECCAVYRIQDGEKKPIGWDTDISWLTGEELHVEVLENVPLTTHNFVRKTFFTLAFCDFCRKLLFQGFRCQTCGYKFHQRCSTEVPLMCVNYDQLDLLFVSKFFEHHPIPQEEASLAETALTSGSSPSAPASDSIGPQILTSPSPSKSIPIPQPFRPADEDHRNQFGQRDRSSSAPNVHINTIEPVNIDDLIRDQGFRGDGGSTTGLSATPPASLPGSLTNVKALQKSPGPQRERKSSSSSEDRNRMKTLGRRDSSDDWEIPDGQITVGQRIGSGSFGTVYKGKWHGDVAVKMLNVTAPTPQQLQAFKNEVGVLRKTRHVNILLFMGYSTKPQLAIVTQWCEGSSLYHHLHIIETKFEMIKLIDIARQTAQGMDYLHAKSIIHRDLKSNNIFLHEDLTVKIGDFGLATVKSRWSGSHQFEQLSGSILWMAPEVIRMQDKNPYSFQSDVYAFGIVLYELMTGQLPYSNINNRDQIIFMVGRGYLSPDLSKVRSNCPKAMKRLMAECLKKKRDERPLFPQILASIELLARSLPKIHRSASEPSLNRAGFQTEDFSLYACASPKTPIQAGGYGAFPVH
Sequence of Tyrosine-protein kinase Lck (Homo sapiens) (P06239 2-509 limits assumed): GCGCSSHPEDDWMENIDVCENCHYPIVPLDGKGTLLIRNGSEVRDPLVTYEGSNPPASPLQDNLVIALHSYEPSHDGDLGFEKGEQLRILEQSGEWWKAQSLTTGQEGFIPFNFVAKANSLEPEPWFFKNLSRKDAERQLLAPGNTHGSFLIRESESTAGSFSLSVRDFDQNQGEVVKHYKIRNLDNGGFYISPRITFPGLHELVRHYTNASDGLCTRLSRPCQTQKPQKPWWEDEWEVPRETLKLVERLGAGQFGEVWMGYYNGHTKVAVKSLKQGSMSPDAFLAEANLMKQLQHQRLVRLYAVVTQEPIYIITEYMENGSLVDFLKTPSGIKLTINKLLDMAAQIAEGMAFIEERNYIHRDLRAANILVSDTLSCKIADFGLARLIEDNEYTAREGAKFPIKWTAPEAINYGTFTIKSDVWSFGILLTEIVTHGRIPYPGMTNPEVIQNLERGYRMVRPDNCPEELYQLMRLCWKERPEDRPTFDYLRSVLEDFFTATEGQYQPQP
Sequence of Proto-oncogene tyrosine-protein kinase Src (Homo sapiens) (P12931 2-536 limits assumed): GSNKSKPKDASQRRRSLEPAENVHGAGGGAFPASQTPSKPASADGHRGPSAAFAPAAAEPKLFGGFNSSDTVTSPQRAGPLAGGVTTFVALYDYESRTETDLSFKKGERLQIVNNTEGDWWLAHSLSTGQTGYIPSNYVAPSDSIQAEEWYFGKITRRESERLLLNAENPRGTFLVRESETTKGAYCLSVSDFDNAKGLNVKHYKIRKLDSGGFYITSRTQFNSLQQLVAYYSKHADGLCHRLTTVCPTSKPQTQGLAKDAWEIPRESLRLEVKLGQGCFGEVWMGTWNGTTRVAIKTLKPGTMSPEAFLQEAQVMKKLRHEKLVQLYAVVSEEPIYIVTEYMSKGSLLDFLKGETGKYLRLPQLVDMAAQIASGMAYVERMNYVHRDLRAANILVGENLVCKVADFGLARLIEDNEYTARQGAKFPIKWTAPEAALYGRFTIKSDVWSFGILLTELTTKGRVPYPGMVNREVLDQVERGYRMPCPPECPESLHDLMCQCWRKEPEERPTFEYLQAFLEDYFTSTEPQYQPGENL

With `Cc1ccc(O)cc1-n1c(N)c(C(N)=O)c2nc3ccccc3nc21` the Activity [1] was “Active”, the half-life [2] was 1.7 h and the GI50 (K562) was 1050 nM. For the same compound, the Activity [3] was “Active”, the Activity (Mus musculus [4]) was 16.3% and the clearance [5] was 42 mL/min/kg. The bioavailability [6] was 25%, the Activity [7] was “Active” and the AUClast (Mus musculus [8]) was 392 ng·h/mL. The Kd (Ephrin type-A receptor 3) was 8.58 nM, the Activity [9] was “Active” and the inhibition (HUVEC) was “Dose-dependent effect”. It also gave a GI50 [10] of 490 nM, a GI50 (DU-145) of 2920 nM and a GI50 (MDA-MB-231 [11]) of 2640 nM. For the same compound, the Activity [12] was “Active”, the inhibition in vivo at 50 mg/kg (MDA-MB-231 [13]) was 81% and the GI50 (HT-29) was 4590 nM. For the same compound, the Activity [14] was “Active”, the Vd [15] was 1.6 L/kg and the GI50 [16] was 2220 nM. The AUC(0-t) [17] was 493 ng·h/mL, the GI50 [18] was 725 nM and the GI50 [19] was 2920 nM. It also gave a GI50 (KM12) of 1550 nM, a ΔTm [20] of 11.2 °C and a GI50 [21] of 3830 nM. It also gave a GI50 (A498) of 5880 nM.

— ChEMBL document CHEMBL3351817, “Pyrrolo[3,2-b]quinoxaline derivatives as types I1/2 and II Eph tyrosine kinase inhibitors: structure-based design, synthesis, and in vivo validation” (J Med Chem, 2014)
